In experiment [1] the test system is Mus musculus. Nature of the experiment: Anti-obesity activity in high fat diet-induced obese C57BL/6J mouse model assessed as reduction in body weight gain at 10 mg/kg, po for 6 weeks. In kind it is functional, organism-based. Put shortly:
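High-fat (60% fat) diet-induced obese male C57BL/6J mice, started at 5-6 weeks old and 22-25 g. Oral dosing for six weeks from a DMSO stock diluted into 5% gum acacia/normal saline (working DMSO <5%), against HFD vehicle controls. Cumulative body weight gain tracked over treatment, n=4-5, analysed by two-way ANOVA.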

Experiment [2] deals with Mus musculus. As to the kind of experiment: Anti-obesity activity in high fat diet-induced obese C57BL/6J mouse model assessed as decrease in fat mass at 10 mg/kg, po for 6 weeks by NMR-MRI analysis. In kind it is functional, organism-based. Put shortly:
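Male C57BL/6J mice, 5-6 weeks old (22-25 g), made obese on a 60% fat diet. Dosed orally for six weeks, dissolved in DMSO then mixed into 5% gum acacia in normal saline (working DMSO <5%), against HFD vehicle-treated mice. Total body fat compared at end of treatment, n=4-5/group, by one-way ANOVA with Newman-Keuls test.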

The subject of experiment [3] is Mus musculus. As to the kind of experiment: Antiobesity activity in high fat diet-induced obese C57BL/6J mouse model assessed as improvement in glucose tolerance at 20 mg/kg, po measured post glucose challenge by intraperitoneal glucose tolerance test. In kind it is functional, organism-based. The procedure, abridged:
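After six weeks of oral dosing (20 mg/kg) in HFD obese C57BL/6J mice, animals were fasted 16 h and baseline glucose was taken from the tail tip. Glucose 2 g/kg was given i.p., and blood glucose was measured at 15, 30, 60, 90 and 120 min. Mean ± SEM, 4-5 mice/group.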

Experiment [4] has as its system Mus musculus. Nature of the experiment: Anti-obesity activity in high fat diet-induced obese C57BL/6J mouse model assessed as plasma leptin level at 20 mg/kg, po for 6 weeks (reference value: 1751 +/- 325.4 pg/mg). In kind it is functional.
Experiment [5] concerns Mus musculus. Nature of the experiment: Anti-obesity activity in high fat diet-induced obese C57BL/6J mouse model assessed as lean mass at 20 mg/kg, po for 6 weeks by NMR-MRI analysis (reference value: 25.58 +/- 0.6789 g). Format: functional.
Experiment [6] relates to Mus musculus. Nature of the experiment: Effect on serum triglyceride level in high fat diet-induced obese C57BL/6J mouse model at 20 mg/kg, po for 6 weeks (reference value: 40.96 +/- 4.592 mg/dl). Format: functional.
For experiment [7], the system named is Mus musculus. As to the kind of experiment: Effect on HDL cholesterol level in high fat diet-induced obese C57BL/6J mouse model at 20 mg/kg, po for 6 weeks (reference value: 57.8 +/- 3.385 mg/dl). In kind it is functional.
In experiment [8] the test system is Mus musculus. Nature of the experiment: Effect on LDL cholesterol level in high fat diet-induced obese C57BL/6J mouse model at 20 mg/kg, po for 6 weeks (reference value: 11.56 +/- 1.587 mg/dl). In kind it is functional.
The subject of experiment [9] is Mus musculus. As to the kind of experiment: Anti-obesity activity in high fat diet-induced obese C57BL/6J mouse model assessed as fat mass at 20 mg/kg, po for 6 weeks by NMR-MRI analysis (reference value: 16.52 +/- 1.154 g). Format: functional.
The test system of experiment [10] is Mus musculus. As to the kind of experiment: Anti-obesity activity in high fat diet-induced obese C57BL/6J mouse model assessed as fasting glucose level at 20 mg/kg, po for 6 weeks (reference value: 93.17 +/- 5.793 mg/dL). In kind it is functional. Put shortly:
(§1)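 Male C57BL/6J mice, 5-6 weeks old, 22-25 g, fed 60% fat diet to induce obesity. Dosed orally once at 20 mg/kg for six weeks; drug dissolved in DMSO, then mixed into 5% gum acacia in normal saline (working DMSO <5%). Controls were vehicle-treated HFD mice. Body weight was tracked, and fasting glucose was read by glucose meter after a 16 h fast; n=4-6.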

Experiment [11] deals with Mus musculus. As to the kind of experiment: Anti-obesity activity in high fat diet-induced obese C57BL/6J mouse model assessed as reduction in body weight at 20 mg/kg, po for 6 weeks. In kind it is functional. The procedure, abridged: as §1
The test system of experiment [12] is Mus musculus. Nature of the experiment: Anti-obesity activity in high fat diet-induced obese C57BL/6J mouse model assessed as reduction in body weight gain at 20 mg/kg, po for 6 weeks. Format: functional, organism-based. Put shortly: as §1
The subject of experiment [13] is Mus musculus. As to the kind of experiment: Effect on total cholesterol level in high fat diet-induced obese C57BL/6J mouse model at 20 mg/kg, po for 6 weeks (reference value: 120.8 +/- 7.206 mg/dl). Format: functional.

Activity calls are given as the source filed them. The calls are words filed in the database; no cut-off is given here.

The record followed here is ChEMBL document CHEMBL4152241, “Discovery of coumarin-dihydroquinazolinone analogs as niacin receptor 1 agonist with in-vivo anti-obesity efficacy” (Eur J Med Chem, 2018).

Consider `C[C@H]1CNCCc2ccc(Cl)cc21`, for which the outcome in the experiment on Mus musculus [1] and with Mus musculus [2] was Active.
Regarding `COc1ccc(-c2cc3cc(C4Nc5ccccc5C(=O)N4C)cc(C)c3oc2=O)cc1` (stereo not drawn), the result in the experiment with Mus musculus [3] was inactive. Also, the Activity amounted to 807.6 pg/mg in the experiment with Mus musculus [4]; 23.16 g in the experiment on Mus musculus [5]; 36.97 mg/dL in the experiment with Mus musculus [6]; 45.92 mg/dL in the experiment with Mus musculus [7]; 10.4 mg/dL in the experiment with Mus musculus [8]; 13.01 g in the experiment with Mus musculus [9]. For the same compound, the Activity with Mus musculus [10] is 63 mg/dL; with Mus musculus [11] it was 0.72 g; with Mus musculus [13] it was 95.6 mg/dL. In addition, the result in the experiment on Mus musculus [12] was Active.
